# In the library only some 1.4% were active in any assay of this set; here they are far more common.
# KLK5 inh: human KLK5 protease inhibitors, primary screen, biochemical, 1536-well. recombinant hK5, fluorogenic AMC substrate cleavage. inhibition, % at 5 µM. AID 873, 2007. 210,000 tested, 0.59% active. Kallikrein-5 (Homo sapiens), Q9Y337;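 active = inhibition of 40% or more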;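 also: 0% = enzyme controls without compound and 100% = no-enzyme blanks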
# Rce1 inh: yeast Rce1p protease inhibitors, primary screen, biochemical, fluorescence, cell-free homogeneous | yeast membranes, quenched prenylated peptide cleavage fluorescence | 290,000 tested, 0.27% active | calls only;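 active = fall in fluorescence gain of 50% or more versus controls, with final raw signal at or below 3038400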;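 also: plate controls were neutral control wells for no effect and wells lacking membranes for full effect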
# Fh CTSL1 inh: Fasciola hepatica cathepsin L1 inhibitors, primary screen, counter-screen for PFM18AAP inhibitor project, biochemical, QFRET, fluorogenic peptide substrate; inhibition, % at 5.96 µM; 300,000 tested, 0.49% active; recombinant F. hepatica cathepsin L1, Z-Leu-Arg-MCA fluorescence; AID 1906, 2009;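 active = inhibition above the mean of all tested compounds plus 3 SD, set per screening campaign, cut at about 17% in these data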;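 also: 0% = plate median of test compound wells and 100% = 1 µM Z-Phe-Ala-diazomethylketone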
# Thrombin inh: human alpha-thrombin inhibitors, primary screen, counter-screen for coagulation protease inhibitor project, biochemical, 1536-well, fluorogenic AMC substrate | Prothrombin (Homo sapiens), P00734 | Boc-VPR-AMC fluorogenic substrate cleavage | inhibition, % at 5 µM | 220,000 tested, 0.26% active | AID 1046, 2008;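 active = inhibition at or above 40%; inactive = inhibition below 40%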;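 also: 0% = enzyme with no compound and 100% = wells without enzyme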
#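 Test system: human alpha-thrombin protein / Dosing: one concentration per compound, 5 µM, with 0.2% DMSO / Medium: pH 7.5 Tris-saline with Tween 20 / Benchmarks: no-compound enzyme wells and no-enzyme blanks / Read-out basis: percent inhibition of thrombin substrate cleavage / Timing: reaction at room temperature / Measured by: fluorescence, ex 355 nm, em 460 nm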
# FXIIa inh 1536: human FXIIa protease inhibitors, primary screen, biochemical, 1536-well. Coagulation factor XII (Homo sapiens), P00748. purified FXIIa, Boc-QGR-AMC fluorogenic substrate, 2 h. inhibition, % at 5 µM. 220,000 tested, 0.3% active; in the data active = inhibition above about 40%;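 also: 0% = enzyme with no compound and 100% = blank without enzyme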
# Target sequence (P00748 20-372 limits assumed): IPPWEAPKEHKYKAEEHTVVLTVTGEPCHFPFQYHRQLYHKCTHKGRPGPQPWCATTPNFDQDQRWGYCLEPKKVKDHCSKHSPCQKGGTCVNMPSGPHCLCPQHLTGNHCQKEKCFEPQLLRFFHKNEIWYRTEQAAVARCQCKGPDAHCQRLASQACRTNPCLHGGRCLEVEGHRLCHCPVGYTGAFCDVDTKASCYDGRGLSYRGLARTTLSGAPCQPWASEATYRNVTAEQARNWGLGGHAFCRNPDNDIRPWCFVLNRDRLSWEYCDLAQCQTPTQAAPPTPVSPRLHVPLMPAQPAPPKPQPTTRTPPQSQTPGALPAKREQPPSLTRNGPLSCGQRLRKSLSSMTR
# Target sequence (P00748 373-615 limits assumed): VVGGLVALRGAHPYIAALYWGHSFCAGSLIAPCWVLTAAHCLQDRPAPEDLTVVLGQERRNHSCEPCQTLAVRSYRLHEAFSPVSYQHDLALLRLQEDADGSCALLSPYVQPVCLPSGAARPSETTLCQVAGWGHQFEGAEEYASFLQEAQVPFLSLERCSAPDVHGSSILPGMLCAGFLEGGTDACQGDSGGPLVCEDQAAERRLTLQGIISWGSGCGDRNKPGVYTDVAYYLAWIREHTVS
# FXIa inh 1536: human FXIa protease inhibitors, primary screen, biochemical, 1536-well; inhibition, % at 5 µM; purified FXIa, Boc-Glu-Ala-Arg-AMC fluorogenic substrate; Coagulation factor XI (Homo sapiens), P03951; AID 798, 2007; 220,000 tested, 0.14% active;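 active = inhibition of at least 40%; inactive = inhibition below 40%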;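 also: fluorescence of freed AMC excited at 355 nm; 0% = enzyme without compound and 100% = no enzyme blank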
# * marks the source's active call; other numbers are inactive results; i = inactive; x = not tested or not shown; + = active, no number.
SMILES,KLK5 inh,Rce1 inh,Fh CTSL1 inh,Thrombin inh,FXIIa inh 1536,FXIa inh 1536
Cc1ccc(S(=O)(=O)N[C@@H](Cc2ccccc2)C(=O)CCl)cc1,-3,i,70*,3,12,7
CCSc1ccccc1C(=O)NCCCn1ccnc1,43*,i,4,3,20,-5
O=C(NCCOC(=O)C1COc2ccccc2O1)C1COc2ccccc2O1 (stereo unspecified),46*,i,-4,25,0,5
COc1cccc(-c2nnc(SCC3CNC(=O)O3)n2-c2ccc(Cl)cc2)c1 (stereo unspecified),-3,i,-1,-6,4,1
CC1(C)CC(=O)C2=C(C1)OC1=C(C(=O)CC(C)(C)C1)C2c1ccc(O)c([N+](=O)[O-])c1,-14,i,18*,-3,0,-7
CN(C)S(=O)(=O)c1cccc(N2C(=O)CC3(CCCCC3)CC2=O)c1,x,i,-2,6,23,11
CC(=O)OCC(=O)[C@@]12OC3(CCCC3)O[C@@H]1C[C@H]1[C@@H]3CCC4=CC(=O)C=C[C@]4(C)[C@@]3(F)[C@@H](O)C[C@@]12C,-14,+,-36,-6,6,-3
COC(CN(C(=O)CCl)C(C(=O)NC1CCCCC1)c1ccc(C)cc1)OC (stereo unspecified),-1,i,78*,-4,-6,-9
COc1ccc(OC)c(S(=O)(=O)NC(C)(C)C)c1,-3,i,-1,-1,10,4
O=C(CN(Cc1ccccc1F)C(=O)Cn1nnc(-c2cccs2)n1)NCC1CCCO1 (stereo unspecified),53*,i,3,19,0,-3
COc1ccc(C)cc1NC(=O)C(OC(=O)CNC(=O)c1cccc(F)c1)c1ccccc1 (stereo unspecified),-2,i,29*,-4,2,-2
Nc1nc(-c2ccc(Cl)cc2)nn1C(=O)c1cccs1,-5,i,-2,0,-2,0
CCOC(=O)c1c(C)[nH]c(C)c1C(=O)COC(=O)CNC(=O)C1CCCCC1,-3,i,54*,4,4,-3
Cc1cc(C)nc(NC(=O)/C=C/c2ccccc2Cl)n1,-30,i,3,7,-5,-17
COC(=O)Nc1ccccc1C(=O)N1CCCCC1,-5,i,0,-3,-20,-22
Cc1ccc(/C=N/NC(=O)c2cccc([N+](=O)[O-])c2)o1,41*,i,6,13,10,2
O=C(CN1C(=O)/C(=C/c2ccc(F)cc2)SC1=S)NC1CCS(=O)(=O)C1 (stereo unspecified),x,i,3,x,x,x
COc1ccc2[nH]c(C(=O)O)c(CCNC(=O)/C=C/c3ccc(O)c(OC)c3)c2c1,x,i,-1,x,x,x
CN(C(=O)COC(=O)COc1ccccc1Cc1ccccc1)c1ccccc1,x,i,18*,x,x,x
COc1ccc(S(=O)(=O)NCC2CCCO2)cc1NC(=O)c1ccccc1 (stereo unspecified),x,i,5,x,x,x
CC(C)[C@H](NC(=O)[C@H](CCCN=C(N)N)NC(=O)NC(Cc1ccccc1)C(=O)O)C(=O)NC(C=O)CCCN=C(N)N (stereo partly specified),32,i,112*,7,47*,43*
Nc1nc(CCl)nc(Nc2ccc3ccccc3c2)n1,61*,i,x,1,18,32
CCN(CC)C(=O)CSc1nnc([C@@H](N)C(C)C)o1,1,i,33*,-3,5,-2
Cc1cc(C)n(C(=O)/C(C#N)=N\Nc2ccccc2[N+](=O)[O-])n1,5,i,2,-10,4,-3
Clc1ccc(CON/C=N/c2ncnc3sccc23)cc1,78*,i,-2,24,13,8
CC12CCC(c3c(C(=O)N4CCOCC4)nn(-c4ccccc4)c31)C2(C)C (stereo unspecified),41*,x,-3,2,40*,31
CCOc1cc(C2CC(=O)N3CN(C4CCCCC4)CSC3=C2C#N)ccc1O (stereo unspecified),-9,i,80*,-1,-2,1

# Screening results: PubChem, several laboratories
